This is an account of results in ChEMBL document CHEMBL3272068, “Synthesis and biological activities of some N4-substituted 4-aminopyrazolo(3,4-d)pyrimidines” (J Med Chem, 1976).

Molecules are shown by their SMILES.

The nature of data set [1]: Antiproliferative activity against human Nc37 cells assessed as cell viability at 0.1 mM after 72 hrs by trypan blue dye based hemocytometer analysis relative to control. Also noted: species or system NC-37. The settings on record: read-out: Activity. An outline of the steps:
(§1)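 Nc 37 (normal donor buffy coat), RPMI 6410 (myeloblastic leukemia) and murine L1210 cells. Compound dissolved in Me2SO, held at 37° overnight for sterilization, diluted in RPMI 1640 + 10% fetal calf serum to final 10⁻⁴ M with 0.5% Me2SO. Unagitated tubes seeded at 2–5 × 10⁵ cells/ml from log-phase stocks. Trypan blue (0.05%) hemocytometer counts every 24 h. Viable density versus control at 72 h banded into rating categories.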

Data set [2] can be described thus: Antiproliferative activity against human RPMI6410 cells assessed as cell viability at 0.1 mM after 72 hrs by trypan blue dye based hemocytometer analysis relative to control. Type of data set: functional. The settings on record: RPMI 6410, 72 h, read-out: Activity. The method, boiled down: as §1
A further data set has as its system L1210. Kind of data set: Antiproliferative activity against mouse L1210 cells assessed as cell viability at 0.1 mM after 72 hrs by trypan blue dye based hemocytometer analysis relative to control. Type of data set: functional. Particulars: L1210, 72 h, read-out: Activity. An outline of the steps:
as §1

Data set [3] can be described thus: Antiproliferative activity against human RPMI6410 cells assessed as growth inhibition at 0.1 mM. Type of data set: functional. Particulars: RPMI 6410. An outline of the steps: as §1

`O=C(Nc1cccc(Cl)c1)Nc1ncnc2[nH]ncc12`: the viability at 72 h, 100 µM in data set [1] was 0%. The viability at 100 µM (in data set [2]; with L1210) was 0% each time.
As to `CC(C)NC(=O)Nc1ncnc2[nH]ncc12`, the viability at 72 h, 100 µM in data set [1] came out at 30%. In addition, the viability at 100 µM (in data set [2]; with L1210) was 80% each time.
Regarding `CCCCNC(=O)Nc1ncnc2[nH]cnc12`, the inhibition (as a rule, the percentage by which the read-out fell short of the control) at 100 µM in data set [3] is 70%.
With `CC(C)Nc1ncnc2[nH]ncc12`, in data set [1], the viability at 72 h, 100 µM came to 30%. In addition, the values for the viability at 100 µM (in data set [2]; in the data set with L1210) were 60% and 90%, respectively.
On the same counts, the results for `O=C(Nc1ccccc1)Nc1ncnc2[nH]ncc12` are 90%, 30% and 60%.
The like results for `CC(C)CCNc1ncnc2[nH]ncc12` were, in that order, 0%, 30% and 0%.
Consider `CC(C)(C)NC(=O)Nc1ncnc2[nH]ncc12`, for which, in data set [1], the viability at 72 h, 100 µM turned out to be 60%. For the same molecule, the results for the viability at 100 µM (in data set [2]; in the data set with L1210) were 60% and 30%, respectively.
For `CC(C)(C)CNC(=O)Nc1ncnc2[nH]ncc12`, in data set [1], the viability at 72 h, 100 µM worked out at 60%. The viability at 100 µM in data set [2] came out at 60%; in the data set with L1210, 30%.
On to `O=C(Nc1ccccc1Cl)Nc1ncnc2[nH]ncc12`, for which the viability at 72 h, 100 µM in data set [1] came to 90%. The viability at 100 µM in data set [2] was determined as 80%; in the data set with L1210, 60%.
The like results for `CCNc1ncnc2[nH]ncc12` were, in that order, 90%, 90% and 60%.
In the case of `C=CCNC(=O)Nc1ncnc2[nH]ncc12`, the viability at 72 h, 100 µM in data set [1] was 30%. Also, the viability at 100 µM was determined as 90% in data set [2] and 0% in the data set with L1210.
Take `CC(C)CCNC(=O)Nc1ncnc2[nH]cnc12`: the inhibition at 100 µM in data set [3] was found to be 70%.
Turning to `O=C(Nc1ccc(Cl)cc1)Nc1ncnc2[nH]ncc12`, in data set [1], the viability at 72 h, 100 µM was 30%. The viability at 100 µM (in data set [2]; in the data set with L1210) was 30% throughout.
Regarding `CC(C)CNC(=O)Nc1ncnc2[nH]ncc12`, the viability at 72 h, 100 µM in data set [1] worked out at 60%. Also, the viability at 100 µM (in data set [2]; in the data set with L1210) was 60% in each case.
As for `CCCCCCCCNC(=O)Nc1ncnc2[nH]ncc12`, in data set [1], the viability at 72 h, 100 µM turned out to be 0%. Moreover, the viability at 100 µM (in data set [2]; in the data set with L1210) was 0% each time.
Consider `O=C(Nc1ncnc2[nH]ncc12)NC12CC3CC(CC(C3)C1)C2`, for which, in data set [1], the viability at 72 h, 100 µM worked out at 30%. Also, the values for the viability at 100 µM (in data set [2]; in the data set on L1210) were 30% and 0%, respectively.
For `C[C@@H](O)[C@H](NC(=O)Nc1ncnc2[nH]ncc12)C(=O)O`, the viability at 72 h, 100 µM in data set [1] came out at 30%. Moreover, the viability at 100 µM (in data set [2]; in the data set with L1210) was 30% in each case.
`CC(C)CCNC(=O)Nc1ncnc2[nH]ncc12`: the viability at 72 h, 100 µM in data set [1] was 60%. The viability at 100 µM (in data set [2]; in the data set on L1210) was 60% each time.
Turning to `O=C(NCCCc1ccccc1)Nc1ncnc2[nH]ncc12`, the viability at 72 h, 100 µM in data set [1] was 30%. Also, the viability at 100 µM (in data set [2]; in the data set on L1210) was 60% each time.
Consider `O=C(O)CNC(=O)Nc1ncnc2[nH]ncc12`, for which, in data set [1], the viability at 72 h, 100 µM stood at 90%. The viability at 100 µM in data set [2] is 60%; in the data set with L1210 it was 80%.
With `O=C(NCCCCc1ccccc1)Nc1ncnc2[nH]ncc12`, in data set [1], the viability at 72 h, 100 µM was 60%. The viability at 100 µM in data set [2] was 80%; in the data set on L1210, 30%.
Consider `CCCCNC(=O)Nc1ncnc2[nH]ncc12`, for which the viability at 72 h, 100 µM in data set [1] is 80%. In addition, the viability at 100 µM in data set [2] amounted to 80%; in the data set with L1210, 60%.
With `O=C(Nc1ccccc1F)Nc1ncnc2[nH]ncc12`, in data set [1], the viability at 72 h, 100 µM turned out to be 90%. The viability at 100 µM (in data set [2]; in the data set on L1210) was 60% each time.
As to `CCOCCNC(=O)Nc1ncnc2[nH]ncc12`, the viability at 72 h, 100 µM in data set [1] came to 80%. For the same molecule, the values for the viability at 100 µM (in data set [2]; with L1210) were 30% and 80%, respectively.
With `CCCCCNC(=O)Nc1ncnc2[nH]ncc12`, the viability at 72 h, 100 µM in data set [1] came to 0%. The viability at 100 µM (in data set [2]; in the data set with L1210) was 30% throughout.
Turning to `C=CCNc1ncnc2[nH]ncc12`, in data set [1], the viability at 72 h, 100 µM was 60%. In addition, the figures for the viability at 100 µM (in data set [2]; in the data set with L1210) were 30% and 60%, respectively.
Consider `CCCCCNC(=O)Nc1ncnc2[nH]cnc12`, for which the inhibition at 100 µM in data set [3] is 70%.
With `C#CCNC(=O)Nc1ncnc2[nH]ncc12`, the viability at 72 h, 100 µM in data set [1] came out at 90%. The figures for the viability at 100 µM (in data set [2]; with L1210) were 30% and 60%, respectively.
On to `c1ccc(CNc2ncnc3[nH]ncc23)cc1`, for which the viability at 72 h, 100 µM in data set [1] was found to be 30%. Besides, the viability at 100 µM was found to be 30% in data set [2] and 0% in the data set on L1210.
